Measured values published in ChEMBL document CHEMBL2321794, “Evaluation of difluoromethyl ketones as agonists of the γ-aminobutyric acid type B (GABAB) receptor” (J Med Chem, 2013).
Active and inactive are the calls of the source. No cut-off for these calls is given here.

What was measured:
HEK293 = assay: Cytotoxicity against HEK293 cells expressing human GABA-B B1/B2 receptor gene after 3 hrs by MTS assay; assay type: cell-based; settings: hek293, 3 h
In short: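 MTS viability in HEK293 cells stably expressing human GABA-B1/B2 with Cre-luc reporter: about 65000 cells/well plated overnight, treated 3 h at 37 °C, 5% CO2 in Optimem, in triplicate. CellTiter Aqueous One reagent then added for 1.5 h; absorbance read at 490 nm.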

[1] = target: GABA-A receptor; alpha-1/beta-2/gamma-2 (Rattus norvegicus, UniProt P18508+P62813+P63138); assay: Agonist activity at rat GABA-A alpha1beta2gamma2 receptor expressed in human TSA201 cells by whole cell voltage-clamp method; assay type: cell-based
In short: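 Whole-cell voltage clamp at rt, holding potential −60 mV, in tsA201 cells transiently transfected (calcium phosphate) with rat α1, β2, γ2s subunits plus GFP (1:1:5:1); recorded the day after replating. Compounds applied at 100 μM via gap-free protocol; currents compared with response to 100 μM GABA. Intracellular NMDG-Cl/CsCl pH 7.2; extracellular NaCl/HEPES pH 7.4; 1 kHz filtering and sampling.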

GABA-B receptor = GABA-B receptor (Homo sapiens, UniProt O75899+Q9UBS5); assay: Agonist activity at human GABA-B B1/B2 receptor expressed in HEK293 cells assessed as inhibition of forskolin-stimulated cAMP accumulation after 3 hrs by luciferase reporter gene assay; assay type: functional, cell-based
Mus musculus [2] = assay: Anxiolytic activity in high alcohol preferring-2 mouse assessed as reduction of startle response under light and noise condition at 12.5 mg/kg, ip treated 25 mins prior to test; assay type: functional, organism-based; set-up: dose 12.5 mg/kg
In short: (§1)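 Experimentally naive HAP2 mice (16 male, 16 female, 316–332 days old). Given ip at 10 mL/kg in 10% DMSO/45% (w/v) 2-hydroxypropyl-β-cyclodextrin in distilled water, 25 min before the test. Conditioning 24 h prior: 40 trials of 30 s, 7 W light paired with 0.5 s, 0.8 mA foot shock at 2 min intervals. Startle force in grams excluding body weight, 70–71 dB background, sexes pooled.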

Mus musculus [3] = assay: Anxiolytic activity in high alcohol preferring-2 mouse assessed as reduction of startle response under noise alone condition at 12.5 mg/kg, ip treated 25 mins prior to test; assay type: functional, organism-based; set-up: dose 12.5 mg/kg; in short: as §1
[4] = target: T1, GABA-A receptor; alpha-1/beta-2/gamma-2 (Rattus norvegicus) (UniProt P18508+P62813+P63138); assay: Agonist activity at rat GABA-Aalpha1beta2gamma2 activity expressed in human TSA201 cells assessed as potentiation of 1 uM GABA-induced current amplitude at 100 uM by whole cell voltage-clamp method; assay type: cell-based
In short: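 Modulation test on tsA201 cells expressing rat α1β2γ2s GABA-A receptor under whole-cell voltage clamp at −60 mV, rt: 1 μM GABA applied alone or simultaneously with 100 μM compound; current amplitude normalized, mean ± SE, N = 5 cells.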

[5] = target: T1, GABA-A receptor; alpha-1/beta-2/gamma-2 (Rattus norvegicus); assay: Agonist activity at rat GABA-Aalpha1beta2gamma2 activity expressed in human TSA201 cells assessed as potentiation of 100 uM GABA-induced current amplitude at 100 uM by whole cell voltage-clamp method; assay type: cell-based
In short: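 Same whole-cell clamp setup (rat α1β2γ2s in tsA201, −60 mV, rt): 100 μM GABA, near-saturating, co-applied with 100 μM compound versus GABA alone; normalized current amplitude, mean ± SE, N = 5.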

Mus musculus [6] = assay: Anxiolytic activity in high alcohol preferring-2 mouse assessed as reduction of startle response under noise alone condition at 36 mg/kg, ip treated 25 mins prior to test; assay type: functional, organism-based; set-up: dose 36 mg/kg
In short: (§2)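 HAP2 mice, experimentally naive (16 male, 16 female, 316–332 days old), given compound ip at 10 mL/kg in 10% DMSO/45% (w/v) 2-hydroxypropyl-β-cyclodextrin in water, 25 min before test. Conditioning: 40 trials of 30 s light paired with 0.5 s, 0.8 mA foot shock; test 24 h later. Startle force in grams on noise-alone and light + noise trials, 70–71 dB background; sexes pooled.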

Mus musculus [7] = assay: Anxiolytic activity in high alcohol preferring-2 mouse assessed as reduction of startle response under light and noise condition at 36 mg/kg, ip treated 25 mins prior to test; assay type: functional, organism-based; set-up: dose 36 mg/kg; in short: as §2
Mus musculus [8] = assay: Anxiolytic activity in high alcohol preferring-2 mouse assessed as reduction of startle response under light and noise condition at 7.5 mg/kg, ip treated 25 mins prior to test; assay type: functional; settings: route intraperitoneal
In short: (§3)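 Male and female HAP2 mice (7 of each, 133–142 days old) with prior startle testing, prepulse testing and vehicle or drug injections, followed by a 15-day washout and counterbalancing. Dosed ip (10 mL/kg, distilled water vehicle) 25 min before the test session. Light (30 s, 7 W) was paired with foot shock (0.5 s, 0.8 mA; 40 trials) 24 h earlier. Startle force in grams, sexes pooled, mean ± SEM.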

Mus musculus [9] = assay: Anxiolytic activity in high alcohol preferring-2 mouse assessed as reduction of startle response under noise alone condition at 7.5 mg/kg, ip treated 25 mins prior to test; assay type: functional; settings: route intraperitoneal; in short: as §3

GABA-B receptor, sequence (Q9UBS5 whole entry): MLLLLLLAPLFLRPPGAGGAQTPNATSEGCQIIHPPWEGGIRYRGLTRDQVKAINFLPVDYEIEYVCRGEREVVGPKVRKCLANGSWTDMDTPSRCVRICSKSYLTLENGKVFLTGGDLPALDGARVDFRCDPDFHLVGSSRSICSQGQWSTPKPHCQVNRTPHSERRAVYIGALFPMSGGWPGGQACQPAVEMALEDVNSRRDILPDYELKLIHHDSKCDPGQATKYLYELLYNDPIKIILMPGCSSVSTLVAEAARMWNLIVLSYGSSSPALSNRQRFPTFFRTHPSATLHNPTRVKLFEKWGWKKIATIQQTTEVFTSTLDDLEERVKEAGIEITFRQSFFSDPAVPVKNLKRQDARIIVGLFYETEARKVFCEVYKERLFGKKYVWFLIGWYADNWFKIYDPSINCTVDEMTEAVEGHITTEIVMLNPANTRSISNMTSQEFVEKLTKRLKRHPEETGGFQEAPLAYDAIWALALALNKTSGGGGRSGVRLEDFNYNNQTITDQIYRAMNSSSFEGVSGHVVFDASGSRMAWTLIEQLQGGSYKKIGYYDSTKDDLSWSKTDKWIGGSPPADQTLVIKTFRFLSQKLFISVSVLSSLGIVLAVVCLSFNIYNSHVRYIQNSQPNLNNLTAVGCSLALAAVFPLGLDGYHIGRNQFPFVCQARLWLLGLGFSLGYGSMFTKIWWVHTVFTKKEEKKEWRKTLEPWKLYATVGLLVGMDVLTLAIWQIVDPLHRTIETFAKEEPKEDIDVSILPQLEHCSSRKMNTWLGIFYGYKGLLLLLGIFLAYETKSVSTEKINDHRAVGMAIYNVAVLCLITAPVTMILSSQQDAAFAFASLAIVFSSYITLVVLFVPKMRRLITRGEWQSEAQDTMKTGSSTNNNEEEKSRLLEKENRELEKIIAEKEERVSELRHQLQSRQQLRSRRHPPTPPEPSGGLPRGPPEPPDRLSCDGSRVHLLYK
GABA-B receptor, sequence (O75899 whole entry): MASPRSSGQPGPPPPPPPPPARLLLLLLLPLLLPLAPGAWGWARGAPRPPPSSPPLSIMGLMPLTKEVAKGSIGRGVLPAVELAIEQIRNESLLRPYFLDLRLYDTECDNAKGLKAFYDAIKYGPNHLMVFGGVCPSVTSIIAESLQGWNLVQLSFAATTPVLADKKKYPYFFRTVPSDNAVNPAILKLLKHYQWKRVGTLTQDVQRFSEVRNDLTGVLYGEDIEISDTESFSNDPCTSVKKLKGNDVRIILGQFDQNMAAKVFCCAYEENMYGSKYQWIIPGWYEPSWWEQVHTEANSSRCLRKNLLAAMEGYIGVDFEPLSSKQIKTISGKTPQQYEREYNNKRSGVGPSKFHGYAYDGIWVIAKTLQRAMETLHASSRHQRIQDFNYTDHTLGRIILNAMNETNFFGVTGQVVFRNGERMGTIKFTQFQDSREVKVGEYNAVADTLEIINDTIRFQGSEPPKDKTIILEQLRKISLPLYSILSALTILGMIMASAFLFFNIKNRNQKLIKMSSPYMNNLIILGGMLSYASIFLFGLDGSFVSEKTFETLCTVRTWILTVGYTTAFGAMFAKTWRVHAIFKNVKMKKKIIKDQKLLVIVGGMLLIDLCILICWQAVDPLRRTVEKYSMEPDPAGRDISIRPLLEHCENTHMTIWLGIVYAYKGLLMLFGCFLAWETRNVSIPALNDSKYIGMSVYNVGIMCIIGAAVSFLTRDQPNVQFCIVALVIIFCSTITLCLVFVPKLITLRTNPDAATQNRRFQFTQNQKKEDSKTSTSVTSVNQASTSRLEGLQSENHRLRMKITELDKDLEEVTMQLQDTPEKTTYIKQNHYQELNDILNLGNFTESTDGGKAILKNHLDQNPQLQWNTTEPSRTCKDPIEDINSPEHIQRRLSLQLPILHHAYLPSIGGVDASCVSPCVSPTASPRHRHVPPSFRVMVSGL
GABA-A receptor; alpha-1/beta-2/gamma-2, sequence (P18508 whole entry): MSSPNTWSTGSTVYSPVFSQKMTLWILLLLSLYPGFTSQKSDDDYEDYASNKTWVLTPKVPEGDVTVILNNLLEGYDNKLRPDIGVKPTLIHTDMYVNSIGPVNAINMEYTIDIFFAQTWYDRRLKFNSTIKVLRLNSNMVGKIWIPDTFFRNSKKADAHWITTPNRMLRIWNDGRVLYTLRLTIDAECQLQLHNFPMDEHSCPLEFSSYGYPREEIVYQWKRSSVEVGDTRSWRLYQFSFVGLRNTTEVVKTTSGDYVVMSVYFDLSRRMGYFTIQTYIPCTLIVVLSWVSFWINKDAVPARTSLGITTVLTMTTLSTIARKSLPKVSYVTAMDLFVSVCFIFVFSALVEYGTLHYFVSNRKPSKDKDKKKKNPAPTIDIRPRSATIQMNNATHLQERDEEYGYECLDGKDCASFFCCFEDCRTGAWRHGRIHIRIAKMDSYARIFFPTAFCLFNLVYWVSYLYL
GABA-A receptor; alpha-1/beta-2/gamma-2, sequence (P62813 whole entry): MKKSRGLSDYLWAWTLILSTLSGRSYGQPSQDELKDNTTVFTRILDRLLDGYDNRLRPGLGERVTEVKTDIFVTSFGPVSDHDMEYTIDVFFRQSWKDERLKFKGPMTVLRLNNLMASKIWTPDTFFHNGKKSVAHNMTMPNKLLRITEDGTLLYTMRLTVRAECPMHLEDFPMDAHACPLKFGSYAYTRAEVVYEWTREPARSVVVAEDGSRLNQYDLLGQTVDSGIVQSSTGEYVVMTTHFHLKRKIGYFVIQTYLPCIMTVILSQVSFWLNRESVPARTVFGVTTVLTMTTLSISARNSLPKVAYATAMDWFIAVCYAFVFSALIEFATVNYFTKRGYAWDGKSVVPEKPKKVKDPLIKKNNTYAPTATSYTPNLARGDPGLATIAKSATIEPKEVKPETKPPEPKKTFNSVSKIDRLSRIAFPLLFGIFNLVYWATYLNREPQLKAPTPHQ
GABA-A receptor; alpha-1/beta-2/gamma-2, sequence (P63138 whole entry): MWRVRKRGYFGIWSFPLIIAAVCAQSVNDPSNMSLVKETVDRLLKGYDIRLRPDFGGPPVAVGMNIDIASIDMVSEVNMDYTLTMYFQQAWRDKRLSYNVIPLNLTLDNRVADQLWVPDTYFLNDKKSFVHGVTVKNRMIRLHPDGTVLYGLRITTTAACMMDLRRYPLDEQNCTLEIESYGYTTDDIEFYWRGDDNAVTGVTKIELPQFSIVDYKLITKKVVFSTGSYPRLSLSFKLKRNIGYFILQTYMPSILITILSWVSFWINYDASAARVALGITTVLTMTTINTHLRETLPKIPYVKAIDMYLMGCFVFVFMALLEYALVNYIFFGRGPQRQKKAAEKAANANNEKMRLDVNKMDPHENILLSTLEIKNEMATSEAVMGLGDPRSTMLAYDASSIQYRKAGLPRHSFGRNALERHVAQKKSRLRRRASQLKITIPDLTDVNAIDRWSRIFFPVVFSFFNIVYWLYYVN

With `CC(=O)c1ccc(C(O)C(F)(F)C(=O)C23CC4CC(CC(C4)C2)C3)cc1` (stereo unspecified) the Activity (HEK293) was “Non-toxic”.

`CC1(C)C2CCC(C(O)C(F)(F)C(=O)c3ccc4c(c3)OCO4)C1C2` (racemic) was tested, and the Activity (HEK293) was “Toxic”.

`CC(=O)c1ccc(C(O)C(F)(F)C(=O)C23CC4CC(CC(C4)C2)C3)cc1` (racemic) [listing 1 of 2 here] gave an EC50 [1] greater than 100 µM.

Compound `O=C(C12CC3CC(CC(C3)C1)C2)C(F)(F)C(O)/C=C/c1ccccc1` (racemic) has an EC50 [1] greater than 100 µM and an EC50 (GABA-B receptor) of 40 µM.

In the case of `CC(=O)c1ccc(C(O)CC(=O)C23CC4CC(CC(C4)C2)C3)cc1` (racemic), the EC50 (GABA-B receptor) is reported as greater than 100 µM.

`COc1ccc(C(O)C(F)(F)C(=O)c2ccc3ccccc3c2)cc1` (racemic) gave an EC50 [1] greater than 100 µM.

In the case of `CCC/C=C/C(O)C(F)(F)C(=O)c1ccc2ccccc2c1` (racemic), the EC50 [1] is reported as greater than 100 µM.

Compound `C/C=C/C=C/C(O)C(F)(F)C(=O)c1ccc2ccccc2c1` (racemic) has an EC50 [1] greater than 100 µM.

In the case of `O=C(c1ccc2ccccc2c1)C(F)(F)C(O)C1CCCCC1` (racemic), the EC50 [1] is reported as greater than 100 µM.

Compound `C/C=C/C=C/C(O)C(F)(F)C(=O)/C=C/CCCC` (racemic) has an EC50 (GABA-B receptor) greater than 100 µM.

For `CC(C)(C)c1cc(C(C)(C)C)c2c(c1)C(O)(C(F)(F)F)C(=O)O2` (racemic), the Activity (Mus musculus [2]) was “Active”, the Activity (Mus musculus [3]) was “Active” and the EC50 [1] was greater than 100 µM.

For `CC(=O)c1ccc(C(O)C(F)(F)C(=O)C23CC4CC(CC(C4)C2)C3)cc1` (racemic) [listing 2 of 2 here], the Activity [4] was “inactive”, the Activity [5] was “inactive” and the Activity (Mus musculus [6]) was “Active”. For the same compound, the Activity (Mus musculus [7]) was “Active”.

For `NCC(CC(=O)O)c1ccc(Cl)cc1` (racemic) [BACLOFEN], the Activity (Mus musculus [8]) was 26.3 g, the Activity (Mus musculus [9]) was 8.1 g and the EC50 [1] was greater than 100 µM.
